This is an account of results in ChEMBL document CHEMBL3739264, “Synthesis and bio-evaluation of novel quinolino-stilbene derivatives as potential anticancer agents” (Bioorg Med Chem, 2015).

Assay [1] can be described thus: Cell cycle arrest in human MCF10A cells assessed as accumulation at sub-G1 phase at 6 uM after 12 hrs by flow cytometry analysis relative to control. The class given is functional, cell-based. Conditions: MCF-10A. The method in brief:
(§1)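 About 1 × 10^6 cells per plate seeded overnight, then treated with compound and harvested at set times. Cells fixed in 75% ethanol at -20°C for 12-24 h and stained 1 h with 100 µg/ml PI, 100 µg/ml RNase A and 0.3% NP-40 in PBS. DNA content measured by flow cytometry; phase fractions compared with sham-treated cells.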

Assay [2] relates to HeLa. As to the kind of experiment: Cell cycle arrest in human HeLa cells assessed as accumulation at S phase at 6 uM after 48 hrs by flow cytometry analysis relative to control. In kind it is functional. The method in brief:
as §1
(In flow cytometry, cells or beads pass a laser one at a time.)

Assay [3] can be described thus: Cell cycle arrest in human MCF10A cells assessed as accumulation at G0-G1 phase at 6 uM after 24 hrs by flow cytometry analysis relative to control. In kind it is functional, cell-based. Conditions: MCF-10A. Summed up:
as §1

Assay [4] in a line: Cell cycle arrest in human MCF10A cells assessed as accumulation at sub-G1 phase at 6 uM after 72 hrs by flow cytometry analysis relative to control. In kind it is functional, cell-based. Conditions: MCF-10A. Summed up:
as §1

Assay [5] relates to MCF7. The assay can be described thus: Antiproliferative activity against human MCF7 cells after 72 hrs by SRB assay. The class given is functional, cell-based. Conditions: MCF7, 72 h. Summed up:
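Cells seeded at 4,000-5,000/well for 16 h, then exposed 72 h to serial dilutions of compound in DMSO; sham DMSO as 100% and TCA-treated wells as 0%. IC50 from sigmoidal dose-response curves; two biological replicates, four technical each.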
In general terms: In SRB staining, fixed cells bind dye roughly in proportion to their protein.

For orientation: IC50 means the midpoint of a concentration-inhibition curve. Regarding `FC(F)(F)c1cccc(/C=C\c2cc3ccccc3nc2Cl)c1`, the Activity in assay [1] turned out to be 3.4%; in assay [2] it was 12.9%; in assay [3], 49.2%; in assay [4], 12.1%. Moreover, in assay [5], the IC50 was 3.53 µM.
